From paper PMC2782447 (Apoptosis : an international journal on programmed cell …, 2008)
The star is where a group is joined. pNA = O=[N+]([O-])c1ccc(N*)cc1

What was measured:
caspase-3 [1] = target: T1, caspase-3 (Homo sapiens, UniProt P42574); assay: Crystal structure of caspase-3/LDESD; format: binding; conditions: crystal structure caspase-3/LDESD, 1.61 Å, PDB 3EDQ
T1 sequence (P42574 29-175 limits assumed): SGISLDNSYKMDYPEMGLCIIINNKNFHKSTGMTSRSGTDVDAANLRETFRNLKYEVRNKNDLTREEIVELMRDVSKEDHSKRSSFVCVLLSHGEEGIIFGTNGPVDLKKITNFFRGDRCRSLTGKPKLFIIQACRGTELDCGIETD
T1 sequence (P42574 176-277 limits assumed): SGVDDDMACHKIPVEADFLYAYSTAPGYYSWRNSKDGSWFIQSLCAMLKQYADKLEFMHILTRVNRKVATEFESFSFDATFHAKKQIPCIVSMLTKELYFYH

caspase-7 [2] = target: T2, caspase-7 (Homo sapiens, UniProt P55210); assay: Crystal structure of caspase-7/LDESD; format: binding; conditions: crystal structure caspase-7/LDESD, 2.45 Å, PDB 3EDR
T2 sequence (P55210 24-198 limits assumed): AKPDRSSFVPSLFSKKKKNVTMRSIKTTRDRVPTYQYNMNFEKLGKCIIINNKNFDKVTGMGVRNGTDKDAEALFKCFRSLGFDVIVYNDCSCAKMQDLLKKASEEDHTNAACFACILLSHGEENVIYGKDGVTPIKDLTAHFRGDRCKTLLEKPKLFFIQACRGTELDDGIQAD
T2 sequence (P55210 207-303 limits assumed): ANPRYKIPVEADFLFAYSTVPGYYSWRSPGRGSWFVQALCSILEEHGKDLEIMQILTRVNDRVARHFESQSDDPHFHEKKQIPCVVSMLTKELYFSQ

caspase-8 = caspase-8 (Homo sapiens, UniProt Q14790); assay: Colorimetric substrate hydrolysis by caspase-8; format: biochemical; conditions: relative to DEVD = 100%; caspase-8, pH 7.5
caspase-6 = target: T3, caspase-6 (Homo sapiens, UniProt P55212); assay: Colorimetric substrate hydrolysis by caspase-6; format: biochemical; conditions: for kcat/Km: 50 mM HEPES, pH 7.25, 100 mM NaCl, 10% sucrose, 0.1% CHAPS, 405 nm, triplicate; for Relative kcat/Km (relative activity): relative to DEVD = 100%
T3 sequence (P55212 25-179 limits assumed): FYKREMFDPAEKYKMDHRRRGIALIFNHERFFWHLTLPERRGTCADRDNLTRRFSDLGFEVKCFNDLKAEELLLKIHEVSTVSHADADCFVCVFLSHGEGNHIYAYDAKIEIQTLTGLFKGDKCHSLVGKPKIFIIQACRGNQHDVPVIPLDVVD
T3 sequence (P55212 194-293 limits assumed): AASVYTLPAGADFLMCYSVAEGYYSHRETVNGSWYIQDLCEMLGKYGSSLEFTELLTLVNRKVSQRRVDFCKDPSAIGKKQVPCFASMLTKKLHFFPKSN
Summary of the method: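 It was purified by Ni-NTA and S-100 gel filtration and self-processed into active subunits. Assays used 50 mM HEPES pH 7.25, 100 mM NaCl, 10% sucrose, 0.1% CHAPS, with pNA substrates at varied concentrations, A405, in triplicate.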

caspase-7 [3] = target: T2, caspase-7; assay: Colorimetric substrate hydrolysis by caspase-7; format: biochemical; conditions: relative to DEVD = 100%; caspase-7, pH 7.5
caspase-3 [4] = target: T1, caspase-3; assay: Colorimetric substrate hydrolysis by caspase-3; format: biochemical; conditions: for Relative kcat/Km (relative activity): relative to DEVD = 100%, caspase-3, pH 7.5

Chain of caspase-8 (Q14790 217-374 limits assumed): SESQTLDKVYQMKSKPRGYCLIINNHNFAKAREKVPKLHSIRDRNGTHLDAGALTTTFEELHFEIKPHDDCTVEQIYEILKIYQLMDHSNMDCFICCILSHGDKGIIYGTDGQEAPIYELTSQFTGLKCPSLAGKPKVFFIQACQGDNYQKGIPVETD
Chain of caspase-8 (Q14790 385-479 limits assumed): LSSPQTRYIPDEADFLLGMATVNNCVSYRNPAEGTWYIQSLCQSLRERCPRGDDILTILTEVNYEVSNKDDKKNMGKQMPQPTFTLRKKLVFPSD

Row | kcat/Km fold higher than DEVD (caspase-6; LEHD versus DEVD, caspase-6, pH 7.25) | Substance | covalent binding mode (active site cysteine with aldehyde) (caspase-3 [1]) | covalent binding mode (active site cysteine with aldehyde) (caspase-7 [2]) | Relative kcat/Km (relative activity) (caspase-8) | kcat/Km (caspase-6) | Relative kcat/Km (relative activity) (caspase-6; caspase-6, pH 7.25) | Relative kcat/Km (relative activity) (caspase-7 [3]) | increased hydrolysis relative to DEVD (caspase-3 [4]; caspase-3, increase over DEVD) | Relative kcat/Km (relative activity) (caspase-3 [4]) | substrate preference, in words (caspase-6; caspase-6, polar P5) | activity of QDEVD compared with DEVD, in words (caspase-3 [4]; caspase-3)
1 |  | Ac-LDESD-aldehyde | forms a hemithioacetal bond with the aldehyde group of the inhibitor | forms a hemithioacetal bond with the aldehyde group of the inhibitor |  |  |  |  |  |  |  | 
2 |  | Ac-LDEVD-pNA |  |  | 20% | 0.068±0.01 min^−1μM^−1 | 118% | 56% | 50% | 146% |  | 
3 |  | Ac-QDEVD-pNA |  |  | 18% | 0.086±0.01 min^−1μM^−1 | 148% | 67% |  | 85% | preference for polar P5 in QDEVD | the activity was similar for the tetrapeptide DEVD and the pentapeptide QDEVD
4 | 3 fold | LEHD |  |  |  | 0.19 min^−1μM^−1 |  |  |  |  |  | 
